Experiments:
[1] = test system: Liver; experiment: Half life in mouse liver microsomes at 1.5 uM in presence of NADPH by liquid chromatography/tandem mass spectrometric analysis; assay type: ADME, microsome
[2] = test system: Liver; experiment: Half life in human liver microsomes at 1.5 uM in presence of NADPH by liquid chromatography/tandem mass spectrometric analysis; assay type: ADME, microsome
[3] = test system: Trypanosoma brucei brucei; experiment: Antitrypanosomal activity against Trypanosoma brucei brucei BF427 assessed as growth inhibition measured after 48 hrs by Alamar blue assay; assay type: functional; details: BF427, 48 h
Summary of the method: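 Bloodstream-form parasites in HMI-9 medium are exposed to serial compound dilutions in triplicate. Viability is read with Alamar Blue at 48 h. EC50 and EC90 come from nonlinear regression. Pentamidine isethionate is the control.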

[4] = test system: HepG2; experiment: Cytotoxicity against human HepG2 cells assessed as growth inhibition after 48 hrs by Alamar blue assay; assay type: cell-based; details: for EC50: Homo sapiens, HepG2, 48 h; for EC90: human, hepg2, 48 h
Summary of the method: (§1)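 CRL-8155 lymphoblasts or HepG2 hepatocellular carcinoma cells are exposed 48 h to serial compound dilutions in quadruplicate. Growth is read with Alamar Blue, and 50% and 90% inhibitory concentrations come from nonlinear regression. Quinacrine is the control.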

[5] = Selectivity index, ratio of EC50 for human CRL8155 cells to EC50 for Trypanosoma brucei brucei BF427; assay type: toxicity; details: read-out: Ratio EC50
[6] = Selectivity index, ratio of EC50 for human HepG2 cells to EC50 for Trypanosoma brucei brucei BF427; assay type: toxicity; details: read-out: Ratio EC50
[7] = Cytotoxicity against human CRL8155 cells assessed as growth inhibition after 48 hrs by Alamar blue assay; assay type: cell-based; details: for EC50: Homo sapiens, CRL8155, 48 h; for EC90: human, crl8155, 48 h; summary of the method: as §1
[8] = Drug level in mouse plasma at 5 mg/kg, ip administered as single dose measured at 1 hr post dose by liquid chromatography/tandem mass spectrometric analysis; assay type: ADME, organism-based
Summary of the method: (§2)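 Single ip dose of 5 mg/kg in 5% DMSO/7% Tween 80/3% EtOH in 0.9% saline, three mice per compound (six for one compound). At 1 h, plasma is separated by centrifugation and brain homogenized in acetonitrile. Both are quantified by LC-MS/MS, with brain corrected for 3% v/w blood. Brain/plasma ratio is reported as mean ± SEM.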

[9] = Drug level in mouse brain at 5 mg/kg, ip administered as single dose measured at 1 hr post dose by liquid chromatography/tandem mass spectrometric analysis; assay type: ADME, organism-based; details: read-out: Drug uptake; summary of the method: as §2

SMILES | t1/2 [1] [min] | t1/2 [2] [min] | EC50 [3] [µM] | EC90 [3] [µM] | EC50 [4] [µM] | EC90 [4] [µM] | selectivity ratio [5] | selectivity ratio [6] | EC50 [7] [µM] | EC90 [7] [µM] | concentration at 1 h [8] [nM] | concentration at 1 h [9] [nM]
C[C@]12CC[C@H]3[C@@H](CCC4=CC(=O)CC[C@@]43C)[C@@H]1CC[C@@H]2O [TESTOSTERONE] | 5.26 | 22.7 |  |  |  |  |  |  |  |  |  | 
O=C(Nc1ccc2sc(-c3ccccc3)nc2c1)c1cscn1 |  |  | > 10 | > 10 |  |  |  |  |  |  |  | 
O=C(Nc1ccc2[nH]c(-c3ccccc3)nc2c1)c1ccccc1 |  |  | > 10 | > 10 |  |  |  |  |  |  |  | 
O=C(Nc1ccc2sc(-c3ccc(F)cc3)nc2c1)N1CCCCC1 |  |  | 0.427 | 0.737 | > 50 | > 50 | > 117 | > 117 | > 50 | > 50 |  | 
O=C(NCCc1nc(-c2cccc(F)c2)cs1)N1CCCc2ccccc21 |  |  | 5.95 | 14 |  |  |  |  |  |  |  | 
O=C(Nc1ccc2sc(-c3ccc(F)cc3)nc2c1)c1ccccc1 |  |  | 1.92 | 3 |  |  |  |  |  |  |  | 
O=C(Nc1ccc2sc(-c3ccccc3)nc2c1)c1nccs1 |  |  | 5.86 | > 10 |  |  |  |  |  |  |  | 
O=C(Nc1ccc2sc(-c3ccc(F)c(F)c3)nc2c1)N1CCC(F)CC1 |  |  | 0.341 | 0.596 | > 50 | > 50 | > 147 | > 147 | > 50 | > 50 | 2510 | 2520
O=C(Nc1ccc2oc(-c3ccccc3)nc2c1)c1ccccc1 | 17 | 60 | > 10 | > 10 |  |  |  |  |  |  |  | 
CCN(CC)CCCC(C)Nc1c2ccc(Cl)cc2nc2ccc(OC)cc12 (stereo unspecified) [QUINACRINE] |  |  |  |  | 10.4 | 18.2 |  |  | 4.23 | 9.94 |  | 
CC(C)(Cc1csc(-c2ccccc2)n1)NC(=O)c1ccccc1 |  |  | > 10 | > 10 |  |  |  |  |  |  |  | 
O=C(Nc1ccc2sc(-c3ccccc3)nc2c1)N1CCCC1 | 18 | 30 | 0.325 | 0.817 | > 50 | > 50 | > 154 | > 154 | > 50 | > 50 | 3400 | 4240
O=C(Nc1ccc2sc(-c3cccc(F)c3F)nc2c1)N1CCCC1 |  |  | 0.183 | 0.394 | > 50 | > 50 | > 273 | > 273 | > 50 | > 50 | 1300 | 2310
O=C(Nc1ccc2sc(-c3ccc(F)cc3)nc2c1)N1CCCC1 |  |  | 0.375 | 0.895 | > 50 | > 50 | > 133 | > 133 | > 50 | > 50 |  | 
CC(C)(CNC(=O)c1ccccc1)c1nc(-c2ccccc2)cs1 |  |  | > 10 | > 10 |  |  |  |  |  |  |  | 
CC(C)(Cc1csc(-c2ccccc2)n1)NC(=O)N1CCCC1 |  |  | > 10 | > 10 |  |  |  |  |  |  |  | 
O=C(Nc1ccc2sc(-c3ccccc3)nc2c1)c1cccs1 |  |  | 0.882 | 2.13 | > 50 | > 50 | > 57 | > 57 | > 50 | > 50 |  | 
O=C(Nc1nc2ccc(-c3ccc(F)c(F)c3)cc2s1)N1CCC(F)C1 (stereo unspecified) |  |  | 2.23 | > 20 |  |  |  |  |  |  |  | 
O=C(Nc1ccc2sc(-c3ccc(F)c(F)c3)nc2c1)N1CC[C@@H](F)C1 |  |  | 0.326 | 0.491 | > 50 |  | > 153 | > 153 | > 50 | > 50 | 1200 | 6350
O=C(Nc1ccc2sc(-c3ccccc3)nc2c1)c1ccsc1 |  |  | 1.57 | 2.49 |  |  |  |  |  |  |  | 
O=C(Nc1ccc2sc(-c3ccc(F)c(F)c3)nc2c1)N1CCC(O)C1 (stereo unspecified) |  |  | 7.68 | 13.6 |  |  |  |  |  |  |  | 
N=C(N)c1ccc(OCCCCCOc2ccc(C(=N)N)cc2)cc1 |  |  | 0.00105 | 0.00354 | > 100 | > 100 | > 43200 | > 93000 | 45.4 | > 100 |  | 
CC(C)(Cc1nc(-c2ccccc2)cs1)NC(=O)c1ccccc1 |  |  | > 10 | > 10 |  |  |  |  |  |  |  | 
CC(C)(Cc1csc(-c2ccccc2)n1)NC(=O)N1CCCCCC1 |  |  | > 10 | > 10 |  |  |  |  |  |  |  | 
O=C(Nc1nc2cc(-c3ccc(F)c(F)c3)ccc2s1)N1CCC(F)C1 (stereo unspecified) |  |  | 2.64 | 5.28 |  |  |  |  |  |  |  | 

Reference: ChEMBL document CHEMBL3992510, “Urea Derivatives of 2-Aryl-benzothiazol-5-amines: A New Class of Potential Drugs for Human African Trypanosomiasis” (J Med Chem, 2017)
